Tests used:
[1] = molecular target: BCR/ABL p210 fusion protein (Homo sapiens, UniProt A1Z199); assay: Inhibition of human BCR/ABL p210 fusion protein expressed in BAF3 cells assessed as growth inhibition measured after 72 hrs by CellTiter-Glo or CCK8 assay; format: cell-based
In short: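 Seeded at 1 to 2.5×10^4 cells/mL with various compound concentrations, 72 h. Viability read by CellTiter-Glo luminescence or CCK-8 absorbance (450/655 nm), normalized to DMSO control, GI50 from curve fit, triplicate testing.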

[2] = Growth inhibition of mouse BAF3 cells measured after 72 hrs by CellTiter-Glo or CCK8 assay; format: cell-based
In short: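 Cells at 1 to 2.5×10^4 cells/mL were incubated with a range of compound concentrations for 72 h. Viability was read by CellTiter-Glo luminescence or CCK-8 absorbance (450/655 nm) and normalized to DMSO control. GI50 came from curve fitting, with triplicate testing.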

[3] = molecular target: T1, Mast/stem cell growth factor receptor Kit (Homo sapiens, UniProt P10721); details: BaF3
T1 sequence (P10721 whole entry): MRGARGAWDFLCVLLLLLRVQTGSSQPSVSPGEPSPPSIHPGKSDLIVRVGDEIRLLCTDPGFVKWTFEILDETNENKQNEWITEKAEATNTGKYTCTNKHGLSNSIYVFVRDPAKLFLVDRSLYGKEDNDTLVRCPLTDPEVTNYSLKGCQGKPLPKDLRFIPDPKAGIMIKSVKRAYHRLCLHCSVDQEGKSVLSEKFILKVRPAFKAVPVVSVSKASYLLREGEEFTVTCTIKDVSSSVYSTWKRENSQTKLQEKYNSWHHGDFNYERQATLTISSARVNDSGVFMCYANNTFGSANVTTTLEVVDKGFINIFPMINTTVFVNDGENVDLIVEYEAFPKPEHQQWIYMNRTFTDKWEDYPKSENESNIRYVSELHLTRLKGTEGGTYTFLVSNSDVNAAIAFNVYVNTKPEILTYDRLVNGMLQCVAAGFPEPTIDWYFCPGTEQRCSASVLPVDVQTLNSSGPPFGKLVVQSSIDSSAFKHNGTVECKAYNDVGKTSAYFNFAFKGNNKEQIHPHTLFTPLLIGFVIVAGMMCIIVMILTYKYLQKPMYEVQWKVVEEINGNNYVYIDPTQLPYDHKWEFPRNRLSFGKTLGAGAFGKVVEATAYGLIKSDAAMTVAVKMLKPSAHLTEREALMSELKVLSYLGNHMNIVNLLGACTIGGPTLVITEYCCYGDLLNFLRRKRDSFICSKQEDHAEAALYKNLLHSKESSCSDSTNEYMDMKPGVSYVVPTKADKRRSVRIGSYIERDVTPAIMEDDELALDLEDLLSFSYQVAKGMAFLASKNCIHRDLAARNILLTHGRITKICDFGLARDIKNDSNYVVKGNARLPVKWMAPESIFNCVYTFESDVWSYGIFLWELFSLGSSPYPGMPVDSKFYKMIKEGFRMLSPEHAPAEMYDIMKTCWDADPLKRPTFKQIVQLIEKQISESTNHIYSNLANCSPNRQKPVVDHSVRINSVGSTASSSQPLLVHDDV

[4] = molecular target: T1, Mast/stem cell growth factor receptor Kit; assay: Inhibition of recombinant C-terminal polyhistidine-tagged human c-KIT expressed in mammalian expression system using Tyr 06 peptide as substrate measured after 1hr by FRET based Z'Lyte assay

Chain of BCR/ABL p210 fusion protein (A1Z199 1-97): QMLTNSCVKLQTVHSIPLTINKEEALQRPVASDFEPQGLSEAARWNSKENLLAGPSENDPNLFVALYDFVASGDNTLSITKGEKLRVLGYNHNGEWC

| GI50 [1] [nM] | GI50 [3] [nM] | IC50 [4] [nM] | Structure (SMILES) | GI50 at 72 h [2] [nM] |
| --- | --- | --- | --- | --- |
| 8410 | > 10000 | – | COc1ccc(NC(=O)c2ccc(CN3CCN(C)CC3)c(C(F)(F)F)c2)cc1OC1CCN(C(=O)c2cccnc2)CC1 | > 10000 |
| 2000 | 63 | – | Cc1ccc(NC(=O)c2ccc(CN3CCN(C)CC3)c(C(F)(F)F)c2)cc1OC1CCN(C(=O)c2cccnc2F)CC1 | 1520 |
| 3070 | 1630 | – | Cc1ccc(NC(=O)c2ccc(CN3CCN(C)CC3)c(C(F)(F)F)c2)cc1OC1CCN(C(=O)CN(C)C)CC1 | > 10000 |
| 635 | 550 | – | Cc1ccc(NC(=O)c2ccc(CN3CCN(C)CC3)c(C(F)(F)F)c2)cc1OC1CCN(C(=O)c2ccccc2)CC1 | 4730 |
| 253 | 340 | – | CN1CCN(Cc2ccc(C(=O)Nc3ccc(Cl)c(OC4CCN(C(=O)c5cccnc5)CC4)c3)cc2C(F)(F)F)CC1 | > 10000 |
| 135 | 26 | – | Cc1ccc(NC(=O)c2ccc(CN3CCN(C)CC3)c(C(F)(F)F)c2)cc1OC1CCN(C(=O)c2ccsc2)CC1 | 1480 |
| 8780 | > 5000 | – | Cc1ccc(NC(=O)c2ccc(CN3CCN(C)CC3)cc2)cc1OC1CCN(C(=O)c2cccnc2)CC1 | > 10000 |
| 203 | 210 | 336 | Cc1ccc(NC(=O)c2ccc(CN3CCN(C)CC3)c(C(F)(F)F)c2)cc1OC1CCN(C(=O)c2cnccc2C)CC1 | 2680 |
| 4770 | 600 | – | Cc1ccc(NC(=O)c2ccc(CN3CCN(C)CC3)c(C(F)(F)F)c2)cc1OC1CCN(S(=O)(=O)c2ccccc2)CC1 | 5100 |
| 2210 | 370 | – | Cc1ccc(NC(=O)c2ccc(CN3CCN(C)CC3)c(C(F)(F)F)c2)cc1OC1CCN(C(=O)c2cccnc2C)CC1 | 540 |
| 5520 | 780 | – | Cc1ccc(NC(=O)c2ccc(CN3CCN(C)CC3)c(C(F)(F)F)c2)cc1OC1CCN(C(=O)Cc2cccnc2)CC1 | 6490 |
| 219 | 37 | – | Cc1ccc(NC(=O)c2ccc(CN3CCN(C)CC3)c(C(F)(F)F)c2)cc1OC1CCN(C(=O)c2cncc(Cl)c2)CC1 | 2870 |
| 1550 | 3300 | – | Cc1ccc(NC(=O)c2ccc(CN3CCN(C)CC3)c(C(F)(F)F)c2)cc1OCCNC(=O)c1cccnc1 | > 10000 |
| 72 | 200 | 644 | Cc1ccc(NC(=O)c2ccc(CN3CCN(C)CC3)c(C(F)(F)F)c2)cc1OC1CCN(C(=O)c2ccccn2)CC1 | > 10000 |
| 5400 | 2860 | – | Cc1ccc(NC(=O)c2ccc(CN3CCN(C)CC3)c(C(F)(F)F)c2)cc1OCC1CN(C(=O)c2cccnc2)C1 | 1070 |
| 88 | 170 | 256 | Cc1ccc(NC(=O)c2ccc(CN3CCN(C)CC3)c(C(F)(F)F)c2)cc1OC1CCN(C(=O)c2ccncc2)CC1 | > 10000 |
| 86 | 320 | – | Cc1ccc(NC(=O)c2ccc(CN3CCN(C)CC3)c(C(F)(F)F)c2)cc1OC1CCN(C(=O)c2cnc3ccccc3c2)CC1 | 1300 |
| 427 | – | – | C=CC(=O)N1CCC(Oc2cc(NC(=O)c3ccc(CN4CCN(C)CC4)c(C(F)(F)F)c3)ccc2C)CC1 | > 10000 |
| 998 | 300 | – | CCC(=O)N1CCC(Oc2cc(NC(=O)c3ccc(CN4CCN(C)CC4)c(C(F)(F)F)c3)ccc2C)CC1 | > 10000 |
| 4940 | 3820 | – | Cc1ccc(NC(=O)c2ccc(CN3CCN(C)CC3)c(C(F)(F)F)c2)cc1OCC1CCN(C(=O)c2cccnc2)C1 (configuration not stated) | 3980 |
| 1970 | 1600 | – | Cc1ccc(NC(=O)c2ccc(CN3CCN(C)CC3)c(C(F)(F)F)c2)cc1OC1CCN(C(=O)c2ccc(=O)[nH]c2)CC1 | > 10000 |
| 3220 | 2500 | – | Cc1ccc(NC(=O)c2ccc(CN3CCN(C)CC3)c(C(F)(F)F)c2)cc1OC1CCN(c2ncccn2)CC1 | 8100 |
| 153 | 270 | – | Cc1ccc(NC(=O)c2ccc(CN3CCN(C)CC3)c(C(F)(F)F)c2)cc1OC1CCN(C(=O)c2ccoc2)CC1 | > 10000 |
| 2760 | 62 | – | Cc1ccc(NC(=O)c2ccc(CN3CCN(C)CC3)c(C(F)(F)F)c2)cc1OC1CCN(C(=O)c2cccnc2Cl)CC1 | 2720 |
| 773 | 190 | – | COc1cc2ncnc(N3CCC(Oc4cc(NC(=O)c5ccc(CN6CCN(C)CC6)c(C(F)(F)F)c5)ccc4C)CC3)c2cc1OC | 1200 |
| 168 | 200 | – | Cc1ccc(NC(=O)c2ccc(CN3CCN(C)CC3)c(C(F)(F)F)c2)cc1OC1CCN(C(=O)c2cnc(N)nc2)CC1 | > 10000 |
| 79 | 28 | 214 | Cc1cncc(C(=O)N2CCC(Oc3cc(NC(=O)c4ccc(CN5CCN(C)CC5)c(C(F)(F)F)c4)ccc3C)CC2)c1 | 800 |
| 164 | 220 | – | Cc1ccc(NC(=O)c2ccc(CN3CCN(C)CC3)c(C(F)(F)F)c2)cc1OC1CCN(C(=O)c2cccnc2)CC1 | > 10000 |

Source: ChEMBL document CHEMBL3877303 (J Med Chem, 2017)
